# Measurements as given in ChEMBL document CHEMBL1154626, “Novel, potent, and selective quinoxaline-based 5-HT(3) receptor ligands. 1. Further structure-activity relationships and pharmacological characterization” (J Med Chem, 2009).
# Calls of active or inactive are those of the source. No cut-off for these calls is given here.
# Experiments:
# [1] = biological target: T1, 5-hydroxytryptamine receptor 3A (Rattus norvegicus, UniProt P35563); test: Displacement of [3H]LY278584 from 5HT3 receptor in rat cortical homogenate; conditions: read-out: Ki
# T1 sequence (P35563 whole entry): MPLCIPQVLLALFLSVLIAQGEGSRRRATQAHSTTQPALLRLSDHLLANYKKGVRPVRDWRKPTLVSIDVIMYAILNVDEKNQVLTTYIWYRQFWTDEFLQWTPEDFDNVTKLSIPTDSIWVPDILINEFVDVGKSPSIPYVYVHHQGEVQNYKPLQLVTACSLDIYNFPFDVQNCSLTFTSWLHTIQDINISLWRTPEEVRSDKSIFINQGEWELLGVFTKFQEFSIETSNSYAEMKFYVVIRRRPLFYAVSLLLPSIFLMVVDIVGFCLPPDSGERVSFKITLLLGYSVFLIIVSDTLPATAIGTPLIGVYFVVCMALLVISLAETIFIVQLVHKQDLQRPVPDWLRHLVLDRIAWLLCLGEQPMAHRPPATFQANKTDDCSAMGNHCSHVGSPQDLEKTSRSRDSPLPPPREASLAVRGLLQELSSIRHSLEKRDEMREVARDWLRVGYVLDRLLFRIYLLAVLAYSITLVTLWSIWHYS
# Method in brief: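 Rat cortical homogenate, competition against [3H]LY278584 binding. Ki is the concentration giving half-maximal inhibition of binding, as the mean ± S.E.M. of three determinations.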
# [2] = biological target: T2, 5-hydroxytryptamine receptor 3A (Cavia porcellus, UniProt O70212); test: Antagonist activity at 5HT3 receptor in spontaneously beating guinea pig right atrium assessed as inhibition of serotonin-induced maximum response by noncompetitive binding assay; format: tissue-based, Cardiac atrium; conditions: read-out: IC50
# T2 sequence (O70212 whole entry): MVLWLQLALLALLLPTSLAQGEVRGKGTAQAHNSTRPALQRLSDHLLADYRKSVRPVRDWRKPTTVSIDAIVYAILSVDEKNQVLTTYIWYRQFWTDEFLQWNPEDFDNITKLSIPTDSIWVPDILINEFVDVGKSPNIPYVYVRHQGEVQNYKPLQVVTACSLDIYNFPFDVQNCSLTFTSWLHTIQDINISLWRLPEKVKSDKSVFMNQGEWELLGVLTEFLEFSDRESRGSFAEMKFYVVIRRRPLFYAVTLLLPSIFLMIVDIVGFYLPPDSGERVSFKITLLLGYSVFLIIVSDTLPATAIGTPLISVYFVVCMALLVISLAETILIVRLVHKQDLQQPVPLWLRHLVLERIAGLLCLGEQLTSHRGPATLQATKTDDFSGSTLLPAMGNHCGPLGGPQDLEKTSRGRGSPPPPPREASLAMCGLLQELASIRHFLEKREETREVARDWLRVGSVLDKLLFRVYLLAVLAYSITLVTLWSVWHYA
# Method in brief: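 Spontaneously beating guinea pig right atria, exposed 30 min to test compound at 10 μM, followed by cumulative 5-HT log concentration-response curves versus control. Mean ± SEM of five to seven observations.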
# [3] = tested on: Rattus norvegicus; test: Plasma concentration in rat at 0.25 mg/kg, iv; format: ADME, organism-based; set-up: dose 0.25 mg/kg, route intravenous; conditions: in vivo, BLD = below limit of detection
# Method in brief: (§1)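 Rats dosed iv at 0.25–1 mg/kg and sacrificed 30 min after injection. Mean ± SEM of three animals. Brain/plasma ratio assumes 1 g tissue equals 1 mL water.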
# [4] = tested on: Brain; test: Drug level in rat brain at 0.5 mg/kg, iv; format: ADME, organism-based; set-up: dose 0.5 mg/kg, route intravenous; conditions: in vivo, read-out: Drug uptake; method in brief: as §1
# [5] = tested on: Brain; test: Drug level in rat brain at 1 mg/kg, iv; format: ADME, organism-based; set-up: dose 1 mg/kg, route intravenous; conditions: read-out: Drug uptake, in vivo; method in brief: as §1
# [6] = Ratio of drug level from brain to plasma in rat at 0.5 mg/kg, iv; format: ADME, organism-based; set-up: dose 0.5 mg/kg, route intravenous
# Method in brief: (§2)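 Rats given a single iv injection (0.25–1 mg/kg) and killed 30 min afterwards. Brain/plasma ratio calculated assuming 1 g tissue equals 1 mL water. Three animals per dose, mean ± SEM.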
# [7] = Ratio of drug level from brain to plasma in rat at 1 mg/kg, iv; format: ADME, organism-based; set-up: dose 1 mg/kg, route intravenous; method in brief: as §2
# [8] = biological target: T3, 5-hydroxytryptamine receptor 1A (Rattus norvegicus, UniProt P19327); test: Displacement of [3H]8-OHDPAT from 5HT1A receptor in rat hippocampus; format: tissue-based
# T3 sequence (P19327 whole entry): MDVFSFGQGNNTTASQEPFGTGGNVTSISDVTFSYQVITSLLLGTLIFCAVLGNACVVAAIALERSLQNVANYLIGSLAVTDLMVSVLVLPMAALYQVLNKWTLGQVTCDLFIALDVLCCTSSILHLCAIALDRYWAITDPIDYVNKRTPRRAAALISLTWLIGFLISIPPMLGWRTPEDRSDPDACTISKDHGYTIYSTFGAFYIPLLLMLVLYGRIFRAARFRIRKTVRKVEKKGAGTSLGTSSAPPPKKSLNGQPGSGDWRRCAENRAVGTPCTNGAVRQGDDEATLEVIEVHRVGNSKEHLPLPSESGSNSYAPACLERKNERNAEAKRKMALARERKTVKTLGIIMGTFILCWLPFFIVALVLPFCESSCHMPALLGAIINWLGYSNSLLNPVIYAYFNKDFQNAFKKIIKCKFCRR
# [9] = biological target: 5-hydroxytryptamine receptor 2A (Rattus norvegicus, UniProt P14842); test: Displacement of [3H]ketanserin from 5HT2A receptor in rat cortex
# 5-hydroxytryptamine receptor 2A, sequence (P14842 whole entry): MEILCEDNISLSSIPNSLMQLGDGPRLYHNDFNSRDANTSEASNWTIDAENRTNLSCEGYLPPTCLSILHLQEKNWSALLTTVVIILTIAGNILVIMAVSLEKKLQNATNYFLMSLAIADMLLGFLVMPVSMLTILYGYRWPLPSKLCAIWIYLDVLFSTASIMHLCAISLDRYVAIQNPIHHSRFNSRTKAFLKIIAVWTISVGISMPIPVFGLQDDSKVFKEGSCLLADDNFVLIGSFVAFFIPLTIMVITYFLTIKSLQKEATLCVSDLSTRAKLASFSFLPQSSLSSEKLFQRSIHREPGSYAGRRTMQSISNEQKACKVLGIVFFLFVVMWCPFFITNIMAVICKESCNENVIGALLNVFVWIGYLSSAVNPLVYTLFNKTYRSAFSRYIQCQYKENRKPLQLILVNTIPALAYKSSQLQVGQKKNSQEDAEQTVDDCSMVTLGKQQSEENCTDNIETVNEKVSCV
# [10] = biological target: 5-hydroxytryptamine receptor 4 (Cavia porcellus, UniProt O70528); test: Displacement of [3H]GR-113808 from 5HT4 receptor in guinea pig striatum
# 5-hydroxytryptamine receptor 4, sequence (O70528 whole entry): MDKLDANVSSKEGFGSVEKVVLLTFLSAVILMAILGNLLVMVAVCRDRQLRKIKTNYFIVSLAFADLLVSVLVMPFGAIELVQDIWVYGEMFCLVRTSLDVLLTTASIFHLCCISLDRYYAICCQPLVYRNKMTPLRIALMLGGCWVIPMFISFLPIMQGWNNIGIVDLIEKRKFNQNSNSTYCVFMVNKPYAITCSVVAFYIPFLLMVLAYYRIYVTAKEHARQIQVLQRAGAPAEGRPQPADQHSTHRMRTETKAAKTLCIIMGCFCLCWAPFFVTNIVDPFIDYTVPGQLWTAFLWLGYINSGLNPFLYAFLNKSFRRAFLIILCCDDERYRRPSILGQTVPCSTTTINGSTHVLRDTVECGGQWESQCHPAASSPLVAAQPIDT
# [11] = biological target: T4, Alpha-2A adrenergic receptor (Rattus norvegicus, UniProt P22909); test: Displacement of [3H]RX821002 from adrenergic alpha2 receptor in rat cortex
# T4 sequence (P22909 whole entry): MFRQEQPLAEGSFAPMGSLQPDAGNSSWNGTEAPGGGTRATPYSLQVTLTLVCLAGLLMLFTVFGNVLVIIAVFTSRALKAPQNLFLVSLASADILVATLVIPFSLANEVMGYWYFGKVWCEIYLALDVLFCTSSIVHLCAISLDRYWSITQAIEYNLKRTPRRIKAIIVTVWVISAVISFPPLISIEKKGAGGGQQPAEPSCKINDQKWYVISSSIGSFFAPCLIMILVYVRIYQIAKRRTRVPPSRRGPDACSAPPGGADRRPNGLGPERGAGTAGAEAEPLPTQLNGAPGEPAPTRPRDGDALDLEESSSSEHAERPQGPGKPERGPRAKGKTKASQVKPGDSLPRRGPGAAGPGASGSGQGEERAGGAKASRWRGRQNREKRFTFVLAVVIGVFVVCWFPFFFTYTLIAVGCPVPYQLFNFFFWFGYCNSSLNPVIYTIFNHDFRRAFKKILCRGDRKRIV
# [12] = biological target: D(1A) dopamine receptor (Rattus norvegicus, UniProt P18901); test: Displacement of [3H]SCH-23390 from dopamine D1 receptor in rat striatum
# D(1A) dopamine receptor, sequence (P18901 whole entry): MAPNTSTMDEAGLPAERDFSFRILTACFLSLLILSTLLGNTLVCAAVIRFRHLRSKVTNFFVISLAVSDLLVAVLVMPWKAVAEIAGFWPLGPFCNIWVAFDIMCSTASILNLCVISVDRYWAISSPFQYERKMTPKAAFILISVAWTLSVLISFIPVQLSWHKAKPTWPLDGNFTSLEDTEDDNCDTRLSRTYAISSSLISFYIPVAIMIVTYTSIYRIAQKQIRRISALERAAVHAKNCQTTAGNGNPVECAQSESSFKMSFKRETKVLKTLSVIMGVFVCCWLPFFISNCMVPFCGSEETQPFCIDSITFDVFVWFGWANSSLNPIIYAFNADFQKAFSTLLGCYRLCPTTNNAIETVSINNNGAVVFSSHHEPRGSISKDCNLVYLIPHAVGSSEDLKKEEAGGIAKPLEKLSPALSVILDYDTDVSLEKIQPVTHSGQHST
# [13] = biological target: D(2) dopamine receptor (Rattus norvegicus, UniProt P61169); test: Displacement of [3H]spiperone from dopamine D2 receptor in rat striatum
# D(2) dopamine receptor, sequence (P61169 whole entry): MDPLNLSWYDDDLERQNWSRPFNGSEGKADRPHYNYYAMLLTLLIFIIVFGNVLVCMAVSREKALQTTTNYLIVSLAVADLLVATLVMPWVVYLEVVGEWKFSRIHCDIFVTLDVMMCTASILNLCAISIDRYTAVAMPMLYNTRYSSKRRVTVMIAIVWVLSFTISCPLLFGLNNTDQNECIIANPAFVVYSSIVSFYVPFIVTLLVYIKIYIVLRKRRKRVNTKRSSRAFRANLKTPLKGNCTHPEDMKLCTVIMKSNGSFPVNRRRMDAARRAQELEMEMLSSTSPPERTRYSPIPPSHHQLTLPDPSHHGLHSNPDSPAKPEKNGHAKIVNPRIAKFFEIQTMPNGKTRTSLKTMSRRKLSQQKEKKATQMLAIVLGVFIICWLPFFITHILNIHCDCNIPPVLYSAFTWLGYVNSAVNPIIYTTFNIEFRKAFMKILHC
# [14] = tested on: Rattus norvegicus; test: Antagonist activity at 5HT3 receptor in iv dosed Sprague-Dawley rat assessed as inhibition of 1-phenylbiguanide-induced bradycardia administered 5 mins before 1-phenylbiguanide challenge measured after 5 to 30 mins post-treatment by von Bezold-Jarisch reflex test; format: functional
# Method in brief: (§3)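 Urethane-anesthetized rats, compound given iv. Agonism was scored as the compound itself evoking the von Bezold-Jarisch reflex (bradycardia). Antagonism was tested by giving the compound iv 5, 15 or 30 min before phenylbiguanide (PBG) and scoring the reduction of PBG-evoked bradycardia. ED50 is the dose giving half of the maximal bradycardia evoked by the same compound.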
# [15] = tested on: Rattus norvegicus; test: Agonist activity at 5HT3 receptor in Sprague-Dawley rat assessed as induction of bradycardia at 1 ug/kg, iv measured after 5 to 30 mins post-treatment by von Bezold-Jarisch reflex test; format: functional, organism-based; method in brief: as §3
# [16] = tested on: Rattus norvegicus; test: Antagonist activity at 5HT3 receptor in Sprague-Dawley rat assessed as inhibition of 1-phenylbiguanide-induced bradycardia at 1 ug/kg, iv administered 5 mins before 1-phenylbiguanide challenge measured after 5 to 30 mins post-treatment by von Bezold-Jarisch reflex test; format: functional, organism-based; method in brief: as §3
# [17] = tested on: Rattus norvegicus; test: Agonist activity at 5HT3 receptor in Sprague-Dawley rat assessed as induction of bradycardia at 10 ug/kg, iv measured after 5 to 30 mins post-treatment by von Bezold-Jarisch reflex test; format: functional; method in brief: as §3
# [18] = tested on: Rattus norvegicus; test: Antagonist activity at 5HT3 receptor in Sprague-Dawley rat assessed as inhibition of 1-phenylbiguanide-induced bradycardia at 10 ug/kg, iv administered 5 mins before 1-phenylbiguanide challenge measured after 5 to 30 mins post-treatment by von Bezold-Jarisch reflex test; format: functional; method in brief: as §3
# [19] = tested on: Rattus norvegicus; test: Agonist activity at 5HT3 receptor in Sprague-Dawley rat assessed as induction of bradycardia at 50 ug/kg, iv measured after 5 to 30 mins post-treatment by von Bezold-Jarisch reflex test; format: functional; method in brief: as §3
# [20] = tested on: Rattus norvegicus; test: Antagonist activity at 5HT3 receptor in Sprague-Dawley rat assessed as inhibition of 1-phenylbiguanide-induced bradycardia at 50 ug/kg, iv administered 5 mins before 1-phenylbiguanide challenge measured after 5 to 30 mins post-treatment by von Bezold-Jarisch reflex test; format: functional; method in brief: as §3
# [21] = tested on: Rattus norvegicus; test: Agonist activity at 5HT3 receptor in Sprague-Dawley rat assessed as induction of bradycardia at 100 ug/kg, iv measured after 5 to 30 mins post-treatment by von Bezold-Jarisch reflex test; format: functional; method in brief: as §3
# [22] = tested on: Rattus norvegicus; test: Antagonist activity at 5HT3 receptor in Sprague-Dawley rat assessed as inhibition of 1-phenylbiguanide-induced bradycardia at 100 ug/kg, iv administered 5 mins before 1-phenylbiguanide challenge measured after 5 to 30 mins post-treatment by von Bezold-Jarisch reflex test; format: functional; method in brief: as §3
# [23] = biological target: T5, Adrenergic receptor alpha-1 (Rattus norvegicus, UniProt P15823+P23944+P43140); test: Displacement of [3H]prazosin from adrenergic alpha1 receptor in rat cortex
# T5 sequence (P15823 whole entry): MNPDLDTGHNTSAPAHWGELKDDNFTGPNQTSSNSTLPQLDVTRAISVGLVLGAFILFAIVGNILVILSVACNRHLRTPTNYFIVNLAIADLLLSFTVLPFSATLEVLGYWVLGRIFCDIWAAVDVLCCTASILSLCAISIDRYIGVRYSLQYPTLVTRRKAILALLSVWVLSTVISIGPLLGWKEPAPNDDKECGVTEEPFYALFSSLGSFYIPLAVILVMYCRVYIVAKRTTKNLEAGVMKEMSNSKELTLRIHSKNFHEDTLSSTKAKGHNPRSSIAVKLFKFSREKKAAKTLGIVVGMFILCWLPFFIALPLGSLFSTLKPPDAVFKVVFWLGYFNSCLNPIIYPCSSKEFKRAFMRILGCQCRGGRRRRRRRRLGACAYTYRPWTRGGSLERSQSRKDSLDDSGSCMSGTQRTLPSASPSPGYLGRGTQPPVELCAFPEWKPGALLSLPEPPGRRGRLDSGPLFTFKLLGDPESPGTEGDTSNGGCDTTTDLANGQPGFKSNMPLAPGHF
# T5 sequence (P23944 whole entry): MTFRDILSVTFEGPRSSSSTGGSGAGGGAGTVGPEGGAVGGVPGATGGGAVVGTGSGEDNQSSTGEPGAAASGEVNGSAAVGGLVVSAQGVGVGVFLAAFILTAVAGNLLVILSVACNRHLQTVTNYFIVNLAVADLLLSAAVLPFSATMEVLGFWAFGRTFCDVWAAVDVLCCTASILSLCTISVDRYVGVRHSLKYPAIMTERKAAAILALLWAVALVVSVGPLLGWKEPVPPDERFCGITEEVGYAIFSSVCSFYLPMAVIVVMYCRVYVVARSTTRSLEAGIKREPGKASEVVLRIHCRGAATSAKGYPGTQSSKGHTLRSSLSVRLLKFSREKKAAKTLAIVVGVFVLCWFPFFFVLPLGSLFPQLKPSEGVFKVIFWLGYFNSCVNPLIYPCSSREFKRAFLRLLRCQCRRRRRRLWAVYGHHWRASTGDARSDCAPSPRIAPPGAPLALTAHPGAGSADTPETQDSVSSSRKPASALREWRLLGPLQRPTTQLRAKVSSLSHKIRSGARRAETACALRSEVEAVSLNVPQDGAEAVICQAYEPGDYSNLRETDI
# T5 sequence (P43140 whole entry): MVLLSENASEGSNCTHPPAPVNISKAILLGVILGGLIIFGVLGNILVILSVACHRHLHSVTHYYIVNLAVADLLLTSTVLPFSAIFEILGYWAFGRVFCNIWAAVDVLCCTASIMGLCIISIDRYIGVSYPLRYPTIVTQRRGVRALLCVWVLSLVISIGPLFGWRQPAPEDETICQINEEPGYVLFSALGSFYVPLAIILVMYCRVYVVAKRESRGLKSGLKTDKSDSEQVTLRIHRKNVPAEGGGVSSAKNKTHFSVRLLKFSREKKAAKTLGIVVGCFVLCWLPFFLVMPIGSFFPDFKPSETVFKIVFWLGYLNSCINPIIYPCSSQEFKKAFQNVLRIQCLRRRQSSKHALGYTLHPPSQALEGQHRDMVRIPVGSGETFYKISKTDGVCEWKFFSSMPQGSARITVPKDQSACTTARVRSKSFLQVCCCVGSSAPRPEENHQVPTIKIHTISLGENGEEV
# [24] = biological target: Muscarinic acetylcholine receptor; test: Displacement of [3H]QNB from muscarinic receptor in rat cortex
smiles,measurement,setting,value
Fc1ccc2c(c1)nc(N1CCN(Cc3cnc[nH]3)CC1)c1cccn12,Ki,[1],0.68 nM
same,IC50,[2],270 nM
same,Cp,[3],BLD
same,concentration,[4],90 nM
same,concentration,[5],210 nM
same,Kp,[6],1.3
same,Kp,[7],1
same,Ki,[8],> 10 µM
same,Ki,[9],> 10 µM
same,Ki,[10],> 10 µM
same,Ki,[11],> 10 µM
same,Ki,[12],> 10 µM
same,Ki,[13],> 10 µM
Fc1ccc2c(c1)nc(N1CCN(Cc3c[nH]cn3)CC1)c1cccn12,ID50,[14],0.01 mg/kg
same,Activity,[15],inactive
same,Activity,[16],inactive
same,Activity,[17],Active
same,Activity,[18],Active
same,Activity,[19],Active
same,Activity,[20],Active
same,Activity,[21],40%
same,Activity,[22],Active
same,Ki,[23],> 10 µM
same,Ki,[24],> 10 µM
